Read-outs that look alike come from different tables or passages of the source.
Columns and labels:
[1] = system: T. brucei cells; experiment: Protein synthesis inhibition assay; format: cell-based, Trypanosoma brucei; settings: 4 h, concentrations 1 to 16 times the 48 hour EC50
Outline: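 Mid-log bloodstream-form T. brucei (5×10^5 cells/well) in HMI-9 medium, given test compound in triplicate and preincubated 15 min, with a no-drug control on each plate. Cells cultured with 3H-histidine; filters counted by scintillation.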

[2] = target: T1, human mitochondrial MetRS (Homo sapiens, UniProt Q96GW9); experiment: Human mitochondrial methionyl-tRNA synthetase aminoacylation assay; format: biochemical
T1 sequence (Q96GW9 30-593): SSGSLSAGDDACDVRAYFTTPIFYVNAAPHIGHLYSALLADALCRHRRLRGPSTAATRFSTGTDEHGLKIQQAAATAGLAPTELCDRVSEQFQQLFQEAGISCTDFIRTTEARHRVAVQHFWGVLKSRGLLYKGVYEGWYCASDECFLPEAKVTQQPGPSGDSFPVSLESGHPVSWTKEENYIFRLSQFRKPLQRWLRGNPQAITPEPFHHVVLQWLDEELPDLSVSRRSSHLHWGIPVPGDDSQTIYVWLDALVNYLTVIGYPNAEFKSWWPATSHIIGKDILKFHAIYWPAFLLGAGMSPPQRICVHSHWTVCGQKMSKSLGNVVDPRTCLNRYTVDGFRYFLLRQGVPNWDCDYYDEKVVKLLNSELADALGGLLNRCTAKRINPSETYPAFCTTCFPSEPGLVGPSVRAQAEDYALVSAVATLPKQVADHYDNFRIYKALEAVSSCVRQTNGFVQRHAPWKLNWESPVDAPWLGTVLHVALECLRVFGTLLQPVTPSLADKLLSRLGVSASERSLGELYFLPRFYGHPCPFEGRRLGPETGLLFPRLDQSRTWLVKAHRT
Outline: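 Recombinant enzyme (20 nM) preincubated 15 min with 12 serial two-fold dilutions of test compound in 50 mM Tris-HCl pH 8.0, 2.5 mM MgCl2, 2.5 mM KCl, 0.2 mM spermine, 0.2 mg/mL BSA, 2.5 mM DTT, 1 U/mL pyrophosphatase. Started with 200 μg/mL E. coli tRNA, 2.5 mM ATP, 250 nM [3H]methionine; 120 min, 37°C. Filtered, TCA-washed, scintillation-counted in quadruplicate; IC50 by sigmoidal nonlinear regression.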

[3] = system: CRL-8155 human lymphoblast cell line; experiment: Mammalian cell growth inhibition assay; format: cell-based; settings: CRL8155, 48 h, read-out: CRL-8155 IC50
[4] = system: T. brucei rhodesiense; experiment: Efficacy studies in mice; format: in vivo; settings: 50 mg/kg oral every 12 h for 4 days
[5] = system: MDR1-MDCKII cells; experiment: MDR1-MDCKII assay; settings: 3 μM
[6] = system: MDR1-MDCKII cells; settings: dog, MDCK-MDR1, 60 min, 3 μM

How did the “Incorporation of 3H-amino acid into proteins” value (from here on “Incorporation”) [1] turn out when `Oc1cc(NCCCNCc2cc(Cl)cc(Cl)c2)nc2ccccc12` [Compound 1] was run?
The value was “dose dependent decrease”.

What does the source list for `O=C(NCCCNCc1cc(Cl)cc(Cl)c1)Nc1ccsc1` [Compound 26, 1-[3-(3,5-Dichloro-benzylamino)-propyl]-3-thiophen-3-yl-urea]?
IC50 [2]: 4.35 µM; IC50 [3]: 12 µM; Extension of survival [4]: 1 days; Toxicity in treated mice [4]: No toxicity; Incorporation of 3H-amino acid into proteins [1]: dose dependent decrease

With `C[C@@H]1C[C@@H]([C@H](O)CC2CC(=O)NC(=O)C2)C(=O)[C@@H](C)C1` [cycloheximide] as the compound, how does the “Incorporation” value [1] read?
Its value is “dose dependent decrease”.

`CC(C)CN(C[C@@H](O)[C@H](Cc1ccccc1)NC(=O)O[C@H]1CCOC1)S(=O)(=O)c1ccc(N)cc1` [Amprenavir] was tested. Which “AQ (typical control value)” value [5] did it give?
The value was > 0.5.

`NCCCC(N)(C(=O)O)C(F)F` (stereo not shown) [DFMO, difluoromethylornithine] was tested. Which “Incorporation” value [1] did it give?
The value was “did not result in a dose dependent decrease”.

For `COc1cc(Cl)cc(CNCCCNC(=O)Nc2ccccc2)c1` [Compound 4], which IC50 [2] is on record?
Its IC50 is 8.35 µM.

And the IC50 [3]?
The IC50 was 20 µM.

What does the source list for `O=C(NCCCNCc1cc(Cl)cc(Cl)c1)Nc1cccc(F)c1` [Compound 18]?
IC50 [2]: 4.25 µM; IC50 [3]: 43.2 µM

What does the source list for `O=C(NCCCNCc1cc(Cl)cc(Cl)c1)Nc1cccs1` [Compound 28]?
IC50 [2]: 3.06 µM; IC50 [3]: 9.5 µM

Which results are given for `COc1cc(Cl)cc(CNCCCNC(=O)Nc2ccsc2)c1` [Compound 27, 1-[3-(3-Chloro-5-methoxy-benzylamino)-propyl]-3-thiophen-3-yl-urea]?
IC50 [2]: 6.59 µM; IC50 [3]: 22 µM

With `O=C(NCCCNCc1cc(Cl)cc(Cl)c1)Nc1cccc(O)c1` [Compound 17] as the compound, how does the IC50 [2] read?
Its IC50 is 5.43 µM.

What about the IC50 [3] of the same compound?
The IC50 was 12 µM.

What does the source list for `O=C(NCCCNCc1cc(Cl)cc(Cl)c1)Nc1ccccc1O` [Compound 16]?
IC50 [2]: 3.72 µM; IC50 [3]: > 20 µM

Which IC50 [2] does the source give for `O=C(NCCCNCc1cc(Cl)cc(Cl)c1)Nc1ccccc1` [Compound 2, 1-(3-(3,5-Dichlorobenzylamino)propyl)-3-phenylurea] here?
The IC50 was > 10 µM.

And the “Selectivity Index Human IC50 / T. brucei IC50” value ([2]; human mitochondrial MetRS IC50 over T. brucei MetRS IC50)?
Its value is >175.

What about the IC50 [3] of the same compound?
The IC50 was 12 µM.

With `CC(C)NCC(O)COc1cccc2ccccc12` (stereo not shown) [Propranolol] as the compound, how does the “AQ (typical control value)” value [6] read?
Its value is < 0.5.

— PMC3480199 (Journal of medicinal chemistry, 2012)
